Only some compounds are listed: those with a hit (about 2.8% of all), similar ones and a draw of the others.
ARFGAP1 inhibitor: inhibitors of rat ARFGAP1 GAP activity, primary screen, biochemical, fluorescence polarization, GDP tracer; ADP-ribosylation factor GTPase-activating protein 1 (Rattus norvegicus), Q62848; hit rate 0.26% among 360,000; inhibition, % at 16.5 µM; Arfgap1-stimulated ARF1 GTP hydrolysis, GDP FP detection;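 active = inhibition above a per-plate limit, mean inhibition of low control wells plus 3 SD, cut at about 25% in these data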;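 note: 0% = DMSO wells with enzyme and 100% = wells lacking Arfgap1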
Target sequence (Q62848 1-136 limits assumed): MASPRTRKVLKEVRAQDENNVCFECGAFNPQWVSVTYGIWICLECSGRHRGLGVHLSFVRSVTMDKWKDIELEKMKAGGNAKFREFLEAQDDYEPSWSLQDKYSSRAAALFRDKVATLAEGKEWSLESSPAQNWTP
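Repeats: one replicate per compound; assay system: rat Arfgap1 catalytic domain, aa 1-136; times: enzyme reaction 120 min at 25 °C after 20 min preincubation; detection: FP of antibody-bound GDP Alexa 633 tracer, ex 620/em 688 nm; benchmarks: high control wells lacking Arfgap1, low control full reaction with DMSO; reagent: human ARF1(Δ1-17)-GTP substrate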
pPAFAH FP inh: pPAFAH enzyme inhibitors, primary screen, biochemical, fluorescence polarization, human; inhibition, % at 3.39 µM; Platelet-activating factor acetylhydrolase (Homo sapiens), Q13093; recombinant pPAFAH, FP-rhodamine probe fluorescence polarization; hit rate 1.5% among 330,000;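 active = inhibition above the mean inhibition across the screen plus 3 SD, cut at about 25% in these data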;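 note: inhibitors block binding of the rhodamine activity-based probe so polarization drops; 0% = enzyme with DMSO and 100% = wells lacking pPAFAH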
PAFAH2 inh: PAFAH2 enzyme inhibitors, primary screen, biochemical, fluorescence polarization, human; inhibition, % at 3.39 µM; AID 492956, 2010; hit rate 0.99% among 340,000; recombinant PAFAH2, FP-rhodamine activity probe; Platelet-activating factor acetylhydrolase 2, cytoplasmic (Homo sapiens), Q99487;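 active = inhibition above the mean over all tested compounds plus 3 SD, cut at about 30% in these data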;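 note: inhibitors block probe labeling of enzyme so polarization drops; 0% = enzyme with DMSO and 100% = wells lacking PAFAH2 protein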
PAFAH1B3 inh: PAFAH1B3 enzyme inhibitors, primary screen, biochemical, fluorescence polarization, human | inhibition, % at 3.39 µM | recombinant PAFAH1B3, FP-rhodamine probe | AID 492972, 2010 | hit rate 0.28% among 340,000;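 active = inhibition above the screen-wide average of all tested compounds plus 3 SD, cut at about 25% in these data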;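 note: 0% = enzyme with DMSO only and 100% = wells lacking PAFAH1B3 protein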
Target sequence (Q15102 whole entry, looked up): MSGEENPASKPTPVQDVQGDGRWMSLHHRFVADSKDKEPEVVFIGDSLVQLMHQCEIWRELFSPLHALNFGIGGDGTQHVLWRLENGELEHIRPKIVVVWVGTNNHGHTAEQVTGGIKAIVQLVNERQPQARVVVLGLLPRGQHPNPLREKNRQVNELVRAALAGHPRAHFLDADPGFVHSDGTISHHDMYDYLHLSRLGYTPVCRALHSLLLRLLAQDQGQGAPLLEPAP
ASAP1 inh: inhibitors of human ASAP1 ArfGAP activity, primary screen, biochemical, fluorescence polarization; inhibition, % at 16.5 µM; hit rate 0.19% among 360,000; ASAP1-stimulated ARF1 GTP hydrolysis, GDP FP detection; in the data active = inhibition above about 25%;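 note: 0% = vehicle with enzyme and substrate and 100% = no enzyme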
PAFAH1B2 FP inh: PAFAH1B2 enzyme inhibitors, primary screen, biochemical, fluorescence polarization, human. Platelet-activating factor acetylhydrolase IB subunit alpha2 (Homo sapiens), P68402. recombinant PAFAH1B2, FP-rhodamine activity probe. inhibition, % at 3.39 µM. hit rate 1.2% among 340,000. AID 492953, 2010;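 active = inhibition above the mean of all tested compounds plus 3 SD, cut at about 24% in these data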;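 note: 0% = enzyme with DMSO and 100% = wells lacking PAFAH1B2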
Target sequence (P68402 whole entry, looked up): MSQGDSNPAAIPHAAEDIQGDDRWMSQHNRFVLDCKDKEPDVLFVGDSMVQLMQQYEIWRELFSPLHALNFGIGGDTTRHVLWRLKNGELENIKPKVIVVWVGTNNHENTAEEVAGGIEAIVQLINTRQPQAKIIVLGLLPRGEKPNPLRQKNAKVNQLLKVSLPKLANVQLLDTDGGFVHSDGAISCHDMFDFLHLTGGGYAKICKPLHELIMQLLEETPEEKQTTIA
ASAP1 GAP conf: ASAP1 GAP activity inhibitors, confirmation, biochemical, fluorescence polarization, human, triplicate. shares compounds with ASAP1 inh. ASAP1-stimulated Arf1 GTPase, GDP fluorescence polarization. inhibition, % at 16.5 µM. hit rate 37% among 620. AID 624431, 2012;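 active = mean inhibition over triplicates exceeds the hit threshold derived for the earlier primary screening run, cut at about 25% in these data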
ARFGAP1 confirm: ARFGAP1 inhibitor hit confirmation, biochemical, fluorescence polarization, triplicate; shares compounds with ARFGAP1 inhibitor; ARFGAP1-stimulated ARF1 GTP hydrolysis, GDP tracer FP; inhibition, % at 16.5 µM; hit rate 30% among 890;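 active = average inhibition over triplicates above the hit cutoff set in the earlier primary screen, cut at about 25% in these data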;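 note: 0% = Arfgap1 plus ARF1-GTP with DMSO and 100% = wells lacking Arfgap1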
* = called active by the depositor; . = no result given.

SMILES	ARFGAP1 inhibitor	pPAFAH FP inh	PAFAH2 inh	PAFAH1B3 inh	ASAP1 inh	PAFAH1B2 FP inh	ARFGAP1 confirm	others
COc1ccc(-n2c(N)c(C(=O)NCC3CCCO3)c3nc4ccccc4nc32)c(OC)c1 (centres undefined)	28*	12	4	5	31*	5	6	ASAP1 GAP conf=14
CCOC(=O)c1oc2ccccc2c1NC(=O)c1ccc(Cl)s1	32*	0	6	0	0	7	6
NC(=O)C1CCN(C2=C(Cl)C(=O)c3ccccc3C2=O)CC1	29*	0	47*	43*	41*	35*	1	ASAP1 GAP conf=17
O=C(Nc1ccc(N2CCCC2)cc1)c1cc2ccccc2o1	77*	-17	-4	6	43*	3	6	ASAP1 GAP conf=146*
Cc1ccccc1C(=O)c1cccn1CC(=O)NCc1cccc(Cl)c1	0	6	10	0	-3	8	.
Cc1cc(OCC(=O)OCC(=O)Nc2cc(S(=O)(=O)N3CCOCC3)ccc2Cl)ccc1Cl	1	16	6	9	1	9	.
COc1cccc(Nc2nc(-c3sc(C)nc3C)cs2)c1	-3	12	8	12	1	8	.
COc1ccc(CCNC(=O)C(=O)NCC2CCCN2S(=O)(=O)c2cc(C)ccc2C)cc1 (centres undefined)	-1	4	-7	2	-7	0	.
S=C(SCc1c(Cl)cccc1Cl)N1CCSCC1	19	.	.	.	-7	.	.
COc1ccc(Cc2c(-c3cccc(Cl)c3)nc3c(C)cc(Br)cn23)c(C)c1	7	.	.	.	22	.	.
C=CCN(C(=O)CC(NC(C)=O)c1ccccc1)c1nc(-c2ccc(S(C)(=O)=O)cc2)cs1 (centres undefined)	3	3	3	12	0	0	.
CC(C)N(C(=O)NC(=O)Nc1ccc(S(=O)(=O)N2CCCC2)cc1)S(C)(=O)=O	36*	-5	-5	2	17	-3	14
O=C(O)CSc1cc(NS(=O)(=O)c2cccc([N+](=O)[O-])c2)c2ccccc2c1O	25*	.	28	49*	28*	28*	-9	ASAP1 GAP conf=14
CCOC(=O)C(Cc1ccccc1)NC(=O)CCc1nnc2ccc(N3CCCC3)nn12 (centres undefined)	2	-2	1	7	12	3	.
COc1cc(C(C#N)N2CCC(c3ccccc3)=N2)ccc1O (centres undefined)	27*	2	-3	5	-12	3	-4
O=C(O)COCC(=O)Nc1ccc(OCCc2ccccc2)cc1	2	-3	1	1	5	10	.
O=C(CSc1nnnn1-c1ccccc1)Nc1nsc(-c2ccc(Cl)cc2)n1	44*	0	-22	-31	26*	-11	58*	ASAP1 GAP conf=45*
Cc1c2ccccc2nc2ccccc12	8	0	3	3	-1	5	.
O=C(Nc1ccc(-c2cc3ccccc3oc2=O)c(Cl)c1)c1cccnc1	62*	-17	-9	-7	46*	-5	82*	ASAP1 GAP conf=59*
Cc1cc(NC(=O)NC(=O)c2ccccc2NC(=O)CN(C)C)ccc1Oc1ncc(Br)cn1	31*	.	14	7	5	3	6
Cc1cc(N2CCN(C)CC2)nc2ccc(NC(=O)c3cccnc3Cl)cc12	29*	10	2	11	49*	0	28*	ASAP1 GAP conf=25*
CC(=O)Nc1ccc(-c2csc(NC(=O)Cc3cccc(F)c3)n2)cc1	31*	9	6	9	12	2	13
Clc1ccc(Br)c(-c2nc3ccccc3[nH]2)c1	2	.	.	.	-10	.	.
O=C(COc1ccc2oc(-c3ccco3)cc(=O)c2c1)N1CCCCC1	80*	-4	8	4	32*	-3	72*	ASAP1 GAP conf=42*
C[C@H](CO)N1C[C@H](C)[C@@H](CN(C)C(=O)Nc2ccccc2)Oc2ccc(NC(=O)Nc3ccc(C(F)(F)F)cc3)cc2C1=O	-2	-23	-92	-52	8	-28	.
SMILES	ARFGAP1 inhibitor	pPAFAH FP inh	PAFAH2 inh	PAFAH1B3 inh	ASAP1 inh	PAFAH1B2 FP inh	ARFGAP1 confirm	others
Cc1ccc(C(=O)OCC(=O)NCCC2=CCCCC2)cc1N	6	9	2	0	1	6	.
O=c1cc(-c2ccc(O)cc2)oc2c([C@@H]3O[C@H](CO)[C@@H](O)[C@H](O)[C@H]3O)c(O)c([C@@H]3O[C@H](CO)[C@@H](O)[C@H](O)[C@H]3O)c(O)c12	7	6	2	10	3	4	.
O=C(NCCc1nc2ccccc2[nH]1)c1ccc(F)cc1	.	-1	0	2	.	1	.
COc1ccc(NC(=O)CC2Nc3cccc4cccc(c34)NC2=O)cc1 (centres undefined)	-14	16	16	24	-10	9	.
Oc1ccc(/C=C/c2ccc3cccc(O)c3n2)cc1Br	28*	18	6	24	14	8	7
Cc1ccccc1NC(=O)NCCCN1CCCC1	26*	-3	-1	3	-2	-2	-5
CCOc1ccc(N2C(=O)CC(Cc3ccccc3OC)C2=O)cc1 (centres undefined)	-14	1	3	10	11	8	.
O=C(Nc1nnc(-c2ccc3c(c2)OCCO3)o1)c1ccc(Cc2ccccc2)cc1	92*	12	2	3	133*	5	155*	ASAP1 GAP conf=139*
COC(=O)c1sccc1NC(=O)CSc1ccccc1N	-2	-3	2	6	-4	6	.
CN=c1scc(C)n1/N=C/c1ccc(O)cc1	-14	-1	-3	11	-8	2	.
CC(=O)N1CCN(S(=O)(=O)c2ccc(C)cc2)C1C (centres undefined)	30*	3	1	8	9	4	2
COC(=O)C1=C(C)N(Cc2cccc(C(F)(F)F)c2)C(=NCc2ccc(C(F)(F)F)cc2)NC1c1cccc(F)c1 (centres undefined)	29*	.	.	.	3	.	6
Cc1nc2ccccc2cc1C(=O)N/N=C/c1cccc([N+](=O)[O-])c1	25*	8	1	6	4	2	8

Compound activity (PubChem)
